Test results: ChEMBL document CHEMBL3804821, “Design and synthesis of some novel 4-Chloro-N-(4-(1-(2-(2-cyanoacetyl)hydrazono)ethyl)phenyl) benzenesulfonamide derivatives as anticancer and radiosensitizing agents” (Eur J Med Chem, 2016)

How the values were obtained:
[1] = test system: HepG2; test: Cytotoxicity against human HepG2 cells assessed as surviving fraction at 12.5 uM after 48 hrs by SRB assay relative to control; assay type: functional
How it was run: (§1)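 Cells seeded at 10^4/well and allowed to attach for 24 h. Compounds dissolved in DMSO, diluted with saline, and added at 12.5, 25, 50 and 100 µM in triplicate wells. Exposure 48 h, 37 °C, 5% CO2. Cells then TCA-fixed and stained 30 min with 0.4% SRB in 1% acetic acid, washed four times with 1% acetic acid, and dye recovered in Tris-EDTA. Absorbance read and surviving fraction plotted against concentration to obtain IC50.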

[2] = test system: HepG2; test: Cytotoxicity against human HepG2 cells assessed as surviving fraction at 25 uM after 48 hrs by SRB assay relative to control; assay type: functional; how it was run: as §1
[3] = test system: HepG2; test: Cytotoxicity against human HepG2 cells assessed as surviving fraction at 50 uM after 48 hrs by SRB assay relative to control; assay type: functional; how it was run: as §1
[4] = test system: HepG2; test: Cytotoxicity against human HepG2 cells assessed as surviving fraction at 100 uM after 48 hrs by SRB assay relative to control; assay type: functional; how it was run: as §1
[5] = test system: HepG2; test: Cytotoxicity against human HepG2 cells assessed as cell viability after 48 hrs by SRB assay; assay type: functional, cell-based; conditions: HepG2, 48 h; how it was run: as §1
[6] = test system: HepG2; test: Cytotoxicity against human HepG2 cells assessed as surviving fraction at 12.5 uM treated for 2 hrs followed by gamma irradiation of 8 Gy with dosage rate of 0.758 rad/sec for 17.73 mins measured after 48 hrs by SRB assay relative to control; assay type: functional
How it was run: (§2)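 Cells seeded at 10^4/well for 24 h, then given compound at 12.5, 25, 50 or 100 µM. After 2 h, a single 8 Gy γ-ray dose was delivered (0.758 rad/sec, 17.73 min). Cells fixed 48 h after irradiation and stained with 0.4% SRB in 1% acetic acid, read at 570 nm. Surviving fraction reported as mean ± standard error and analysed by 1-way ANOVA; IC50 taken from the survival curve.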

[7] = test system: HepG2; test: Cytotoxicity against human HepG2 cells assessed as surviving fraction at 25 uM treated for 2 hrs followed by gamma irradiation of 8 Gy with dosage rate of 0.758 rad/sec for 17.73 mins measured after 48 hrs by SRB assay relative to control; assay type: functional; how it was run: as §2
[8] = test system: HepG2; test: Cytotoxicity against human HepG2 cells assessed as surviving fraction at 50 uM treated for 2 hrs followed by gamma irradiation of 8 Gy with dosage rate of 0.758 rad/sec for 17.73 mins measured after 48 hrs by SRB assay relative to control; assay type: functional; how it was run: as §2
[9] = test system: HepG2; test: Cytotoxicity against human HepG2 cells assessed as surviving fraction at 100 uM treated for 2 hrs followed by gamma irradiation of 8 Gy with dosage rate of 0.758 rad/sec for 17.73 mins measured after 48 hrs by SRB assay relative to control; assay type: functional; how it was run: as §2
[10] = test system: HepG2; test: Cytotoxicity against human HepG2 cells assessed as cell viability treated for 2 hrs followed by gamma irradiation of 8 Gy with dosage rate of 0.758 rad/sec for 17.73 mins measured after 48 hrs by SRB assay; assay type: functional, cell-based; conditions: HepG2, light or radiation study; how it was run: as §2
[11] = test system: HepG2; test: Potency index, ratio of doxorubicin IC50 to compound IC50 for human HepG2 cells; assay type: functional

`C/C(=N\NC(=O)/C(C#N)=C/N(C)C)c1ccc(NS(=O)(=O)c2ccc(Cl)cc2)cc1` showed a Ratio [1] of 0.642, a Ratio [2] of 0.386 and a Ratio [3] of 0.311. It also gave a Ratio [4] of 0.281 and an IC50 [5] of 19.4 µM.
In the case of `CCOC(=O)c1c(-c2ccccc2OC)c(C#N)c(=O)n(/N=C(\C)c2ccc(NS(=O)(=O)c3ccc(Cl)cc3)cc2)c1N`, the Ratio [1] is reported as 0.489, the Ratio [2] is reported as 0.129 and the Ratio [3] is reported as 0.105. For the same compound, the Ratio [4] was 0.087 and the IC50 [5] was 11.4 µM.
`CCOC(=O)c1c(-c2ccc([N+](=O)[O-])cc2)c(C#N)c(=O)n(/N=C(\C)c2ccc(NS(=O)(=O)c3ccc(Cl)cc3)cc2)c1N` was tested, and the Ratio [1] was 0.713, the Ratio [2] was 0.586 and the Ratio [3] was 0.483. For the same compound, the Ratio [4] was 0.212 and the IC50 [5] was 41.1 µM.
`CCOC(=O)c1c(-c2ccc(N(C)C)cc2)c(C#N)c(=O)n(/N=C(\C)c2ccc(NS(=O)(=O)c3ccc(Cl)cc3)cc2)c1N` was tested, and the Ratio [1] was 0.653, the Ratio [2] was 0.432 and the Ratio [3] was 0.396. For the same compound, the Ratio [4] was 0.196 and the IC50 [5] was 21 µM.
For `CCOC(=O)c1c(-c2ccccc2Cl)c(C#N)c(=O)n(/N=C(\C)c2ccc(NS(=O)(=O)c3ccc(Cl)cc3)cc2)c1N`, the Ratio [1] was 0.488, the Ratio [2] was 0.545 and the Ratio [3] was 0.342. For the same compound, the Ratio [4] was 0.192 and the IC50 [5] was 11.4 µM.
`CCOC(=O)c1c(/C=C/c2ccccc2)c(C#N)c(=O)n(/N=C(\C)c2ccc(NS(=O)(=O)c3ccc(Cl)cc3)cc2)c1N` was tested, and the Ratio [1] was 0.414, the Ratio [2] was 0.336 and the Ratio [3] was 0.275. For the same compound, the Ratio [4] was 0.114 and the IC50 [5] was 10.7 µM.
`CCOC(=O)c1c(-c2ccc(Cl)cc2)c(C#N)c(=O)n(/N=C(\C)c2ccc(NS(=O)(=O)c3ccc(Cl)cc3)cc2)c1N` gave a Ratio [1] of 0.555, a Ratio [2] of 0.463 and a Ratio [3] of 0.394. For the same compound, the Ratio [4] was 0.314 and the IC50 [5] was 20.2 µM.
For `CCOC(=O)c1c(-c2ccc(OC)cc2)c(C#N)c(=O)n(/N=C(\C)c2ccc(NS(=O)(=O)c3ccc(Cl)cc3)cc2)c1N`, the Ratio [1] was 0.651, the Ratio [2] was 0.637 and the Ratio [3] was 0.613. The Ratio [4] was 0.147 and the IC50 [5] was 61.7 µM.
`CCO/C=C(\C#N)C(=O)N/N=C(\C)c1ccc(NS(=O)(=O)c2ccc(Cl)cc2)cc1` showed a Ratio [1] of 0.556, a Ratio [2] of 0.406 and a Ratio [3] of 0.228. The Ratio [4] was 0.222 and the IC50 [5] was 16.8 µM.
With `CCOC(=O)c1c(-c2ccccc2)c(C#N)c(=O)n(/N=C(\C)c2ccc(NS(=O)(=O)c3ccc(Cl)cc3)cc2)c1N` the Ratio [1] was 0.617, the Ratio [2] was 0.287 and the Ratio [3] was 0.212. It also gave a Ratio [4] of 0.179 and an IC50 [5] of 16.8 µM.
With `CSC(SC)=C(C#N)C(=O)N/N=C(\C)c1ccc(NS(=O)(=O)c2ccc(Cl)cc2)cc1` the Ratio [1] was 0.579, the Ratio [2] was 0.44 and the Ratio [3] was 0.329. The Ratio [4] was 0.266 and the IC50 [5] was 19.4 µM.
`COc1cccc2c1C(=O)c1c(O)c3c(c(O)c1C2=O)C[C@@](O)(C(=O)CO)C[C@@H]3O[C@H]1C[C@H](N)[C@H](O)[C@H](C)O1` [DOXORUBICIN] gave a Ratio [1] of 0.551, a Ratio [2] of 0.48 and a Ratio [3] of 0.139. For the same compound, the Ratio [4] was 0.13.
`CCOC(=O)c1c(-c2ccc3c(c2)OCO3)c(C#N)c(=O)n(/N=C(\C)c2ccc(NS(=O)(=O)c3ccc(Cl)cc3)cc2)c1N` gave a Ratio [1] of 0.691, a Ratio [2] of 0.606 and a Ratio [3] of 0.373. It also gave a Ratio [4] of 0.134 and an IC50 [5] of 37 µM.
In the case of `C/C(=N\NC(=O)C(C#N)C(=S)S)c1ccc(NS(=O)(=O)c2ccc(Cl)cc2)cc1` (stereo not given), the Ratio [1] is reported as 0.542, the Ratio [2] is reported as 0.448 and the Ratio [3] is reported as 0.387. The Ratio [4] was 0.248 and the IC50 [5] was 17.5 µM.
`CCOC(=O)c1c(-c2cccc([N+](=O)[O-])c2)c(C#N)c(=O)n(/N=C(\C)c2ccc(NS(=O)(=O)c3ccc(Cl)cc3)cc2)c1N` gave a Ratio [1] of 0.661, a Ratio [2] of 0.524 and a Ratio [3] of 0.381. The Ratio [4] was 0.298 and the IC50 [5] was 29.7 µM.
With `CCOC(=O)c1c(-c2ccc(C)cc2)c(C#N)c(=O)n(/N=C(\C)c2ccc(NS(=O)(=O)c3ccc(Cl)cc3)cc2)c1N` the Ratio [1] was 0.264, the Ratio [2] was 0.25 and the Ratio [3] was 0.214. It also gave a Ratio [4] of 0.107, an IC50 [5] of 8.38 µM and a Ratio [6] of 0.18. For the same compound, the Ratio [7] was 0.15, the Ratio [8] was 0.12 and the Ratio [9] was 0.11. For the same compound, the IC50 [10] was 7.3 µM.
`C/C(=N\NC(=O)CC#N)c1ccc(NS(=O)(=O)c2ccc(Cl)cc2)cc1` was tested, and the Ratio [1] was 0.18, the Ratio [2] was 0.159 and the Ratio [3] was 0.078. For the same compound, the Ratio [4] was 0.064, the IC50 [5] was 8 µM and the “Ratio IC50” value [11] was 4. It also gave a Ratio [6] of 0.26, a Ratio [7] of 0.25 and a Ratio [8] of 0.12. The Ratio [9] was 0.11 and the IC50 [10] was 6.5 µM.
For `CCOC(=O)c1c(-c2ccco2)c(C#N)c(=O)n(/N=C(\C)c2ccc(NS(=O)(=O)c3ccc(Cl)cc3)cc2)c1N`, the Ratio [1] was 0.413, the Ratio [2] was 0.367 and the Ratio [3] was 0.37. It also gave a Ratio [4] of 0.342, an IC50 [5] of 10.3 µM and a Ratio [6] of 0.32. The Ratio [7] was 0.22, the Ratio [8] was 0.1 and the Ratio [9] was 0.1. For the same compound, the IC50 [10] was 8.8 µM.
